In ChEMBL document CHEMBL3352289, “Potent and selective MAO-B inhibitory activity: amino- versus nitro-3-arylcoumarin derivatives” (Bioorg Med Chem Lett, 2015):

Assays:
[1] = organism: Homo sapiens; assay: Selectivity index, ratio of IC50 for human recombinant MAOA to IC50 for human recombinant MAOB
Method in brief: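 Ratio of IC50 (hMAO-A) to IC50 (hMAO-B). Both come from the Amplex Red/p-tyramine H2O2 assay with recombinant insect-cell microsomal isoforms. Each IC50 is the mean of five experiments. Where an IC50 was not reached at the highest concentration tested (100), that IC50 was taken as greater than 100.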

[2] = Octanol/water partition coefficient, log P of the compound; format: physicochemical
[3] = target: T1, Amine oxidase [flavin-containing] A (Homo sapiens, UniProt P21397); assay: Inhibition of human recombinant MAOA expressed in BTI-TN-5B1-4 cells using p-tyramine substrate assessed as reduction in H2O2 production at 100 uM; format: cell-based; conditions: bti-tn-5b1-4, 100 µM
T1 sequence (P21397 whole entry): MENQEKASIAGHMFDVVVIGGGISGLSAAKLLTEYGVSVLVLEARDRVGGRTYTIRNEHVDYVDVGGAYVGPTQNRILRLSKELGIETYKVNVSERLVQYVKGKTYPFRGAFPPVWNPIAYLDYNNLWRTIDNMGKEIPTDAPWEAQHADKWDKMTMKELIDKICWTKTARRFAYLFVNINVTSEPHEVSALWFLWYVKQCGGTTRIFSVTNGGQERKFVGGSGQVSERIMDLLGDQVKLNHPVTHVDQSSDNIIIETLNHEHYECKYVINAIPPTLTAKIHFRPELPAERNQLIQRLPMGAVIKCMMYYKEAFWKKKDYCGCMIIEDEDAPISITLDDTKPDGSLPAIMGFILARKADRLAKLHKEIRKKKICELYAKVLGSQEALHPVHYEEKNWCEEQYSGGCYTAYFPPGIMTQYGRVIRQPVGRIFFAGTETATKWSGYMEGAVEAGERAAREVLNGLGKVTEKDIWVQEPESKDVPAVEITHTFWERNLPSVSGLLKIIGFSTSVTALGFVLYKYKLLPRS

[4] = target: T1, Amine oxidase [flavin-containing] A; assay: Inhibition of human recombinant MAOA expressed in BTI-TN-5B1-4 cells using p-tyramine substrate assessed as reduction in H2O2 production; format: cell-based
[5] = target: T2, Amine oxidase [flavin-containing] B (Homo sapiens, UniProt P27338); format: cell-based, BTI-TN-5B1-4
T2 sequence (P27338 whole entry): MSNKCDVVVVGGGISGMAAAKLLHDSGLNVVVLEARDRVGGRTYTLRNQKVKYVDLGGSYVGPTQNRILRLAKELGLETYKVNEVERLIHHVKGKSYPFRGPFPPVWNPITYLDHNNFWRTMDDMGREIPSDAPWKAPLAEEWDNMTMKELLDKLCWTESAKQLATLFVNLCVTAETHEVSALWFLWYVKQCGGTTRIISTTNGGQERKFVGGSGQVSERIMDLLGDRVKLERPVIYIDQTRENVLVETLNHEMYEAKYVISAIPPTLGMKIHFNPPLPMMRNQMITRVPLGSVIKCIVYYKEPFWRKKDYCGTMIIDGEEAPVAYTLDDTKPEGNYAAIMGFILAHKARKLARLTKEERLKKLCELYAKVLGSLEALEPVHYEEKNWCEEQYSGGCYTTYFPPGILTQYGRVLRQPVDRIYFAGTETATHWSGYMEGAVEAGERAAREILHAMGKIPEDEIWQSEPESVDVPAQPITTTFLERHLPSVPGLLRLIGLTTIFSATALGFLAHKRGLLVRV

[6] = target: T2, Amine oxidase [flavin-containing] B; assay: Inhibition of human recombinant MAOB expressed in BTI-TN-5B1-4 cells using p-tyramine substrate assessed as reduction in H2O2 production at 100 uM; format: cell-based; conditions: bti-tn-5b1-4, 100 µM
Method in brief: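 Microsomal hMAO-B from BTI-TN-5B1-4 insect cells infected with recombinant baculovirus. Enzyme, dosed to oxidise 165 pmol p-tyramine/min, was preincubated with drug in 0.05 M sodium phosphate pH 7.4 (DMSO ≤1%) for 15 min at 37 °C. Reaction started with Amplex Red, 1 U/mL HRP and 1 mM p-tyramine. Resorufin fluorescence (ex 545/em 590 nm) read over 15 min at 37 °C, minus enzyme-free background, versus vehicle control.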

[7] = target: Amine oxidase [flavin-containing] B (Homo sapiens) (UniProt P27338); assay: Reversible inhibition of human recombinant MAOB expressed in BTI-TN-5B1-4 cells assessed as AUF/t ratio at 2.5 nM by effective dilution method relative to untreated control; design: scale not given: the % may be the effect or the level left; conditions: BTI-TN-5B1-4, human
[8] = Permeability by PAMPA method; format: ADME; conditions: read-out: Peff
Method in brief: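 PAMPA-BBB assay. A PVDF filter was coated with porcine brain lipid in dodecane (20 mg/mL). Compound at 100 µg/mL in PBS pH 7.4/ethanol 70:30 was placed in the donor wells, with the same buffer in the acceptor wells. Plates were incubated 240 min at 25 °C, and acceptor concentration was read by UV-vis at five wavelengths, four wells, ≥3 runs, mean ± SD. Ten reference drugs validated each run.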

[9] = target: T1, Amine oxidase [flavin-containing] A; assay: Reversible inhibition of human recombinant MAOA expressed in BTI-TN-5B1-4 cells assessed as AUF/t ratio at 20 nM by effective dilution method relative to untreated control; format: cell-based; design: scale not given: the % may be the effect or the level left; conditions: BTI-TN-5B1-4, human; read-out: Activity

| Structure (SMILES) | Ratio IC50 [1] | logP [2] | inhibition (INH) [3] | IC50 ([4]; bti-tn-5b1-4) | IC50 ([5]; read-out: IC50) | IC50 ([5]; bti-tn-5b1-4) | inhibition (INH) [6] | activity at 0.0025 µM [7] | IC50 ([4]; read-out: IC50) | Papp [8] | activity at 0.02 µM [9] |
| --- | --- | --- | --- | --- | --- | --- | --- | --- | --- | --- | --- |
| Cc1ccc2oc(=O)c(-c3ccccc3[N+](=O)[O-])cc2c1 | > 18 | 4.07 | Not Active | Not Active | 5520 nM |  |  |  |  |  |  |
| Cc1ccc2oc(=O)c(-c3ccc(N)cc3)cc2c1 | > 25000 | 3.24 | Not Active | Not Active | 4.1 nM |  |  |  |  |  |  |
| O=C(NCCN1CCOCC1)c1ccc(Cl)cc1 [MOCLOBEMIDE] |  | 1.68 |  |  |  | Not Active | Not Active |  |  |  |  |
| Cc1ccc2oc(=O)c(-c3ccccc3N)cc2c1 | > 46 | 3.6 | Not Active | Not Active | 2170 nM |  |  |  |  |  |  |
| Cc1ccc2oc(=O)c(-c3ccc([N+](=O)[O-])cc3)cc2c1 | 2090 | 4.12 |  |  | 2.1 nM |  |  | 80% | 4.18 µM | 10.5 ×10⁻⁶ cm/s |  |
| Cc1ccc2oc(=O)c(-c3cccc([N+](=O)[O-])c3)cc2c1 | > 16700 | 4.1 | Not Active | Not Active | 6 nM |  |  |  |  |  |  |
| C#CCN(C)[C@H](C)Cc1ccccc1 [SELEGILINE] |  |  |  |  |  |  |  |  |  |  | 8.51% |
| Cc1ccc2oc(=O)c(-c3cccc(N)c3)cc2c1 | > 50000 | 3.21 | Not Active | Not Active | 2.2 nM |  |  |  |  |  |  |
